According to ChEMBL document CHEMBL1136746 (2003):

Assays:
Rattus norvegicus [1] = organism: Rattus norvegicus; assay: Percent Hemolysis observed in rat red blood cells when Treated with 2 mM concentration; assay type: functional
Rattus norvegicus [2] = organism: Rattus norvegicus; assay: Percent Hemolysis observed in rat red blood cells when Treated with 5 mM concentration; assay type: functional
Rattus norvegicus [3] = organism: Rattus norvegicus; assay: Percent Hemolysis observed in rat red blood cells when Treated with 1 mM concentration; assay type: functional
Caco-2 = assay: Apparent Permeability through Caco-2 cell monolayers (n = 4); assay type: functional, cell-based
In short: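 Caco-2 cells seeded on polycarbonate inserts (0.45 µm pore, 6.5 mm) and grown 21 days to differentiate; TEER >400 Ω/cm² before and after. ³H-acetylated peptide or [¹⁴C]mannitol (200 µM) added apically in HBSS/25 mM HEPES pH 7.4, 37 °C, shaken 400 rpm. Receiver chamber swapped at 30, 90, 150 min; scintillation counting. Papp averaged over four replicates.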

Structure (SMILES)	Hemolysis (Rattus norvegicus [1])	Hemolysis (Rattus norvegicus [2])	Hemolysis (Rattus norvegicus [3])	Papp (Caco-2)
CCCCCCCCCCCCOS(=O)(=O)[O-].[Na+] [SODIUM LAURYL SULFATE]	51.54%	62.66%	12.25%	–
OC[C@@H](O)[C@@H](O)[C@H](O)[C@H](O)CO	–	–	–	5.88 10e-6 cm s-1
